In PubChem BioAssay AID1885 (Broad Institute, 2009):
Screen size: about 300,000 compounds; about 4,400 (1.5%) were called active. This is one part of a sample in which actives are shown more often than they occur.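 Rule for the calls: active = mean inhibition across valid replicates above about 55% (limit read from the data); inconclusive = mean below that limit but half or more replicates reach it; inactive = mean below it, under half of replicates reach it.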

Assay: inhibitors of intracellular T. cruzi growth, primary screen, luminescence, NIH3T3 host cells (AID 1885);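 note: signal also drops with host cell toxicity which is not excluded here; 0% = plate median of DMSO wells and 100% = zero luminescence signal; higher percent means less beta-gal luminescence so fewer parasites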
Conditions: T. cruzi beta-gal in NIH3T3, luminescence, 90 h; stronger effect = higher value; concentration not given here
Summary of the method: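 System: mouse NIH/3T3 fibroblasts infected with β-gal-expressing T. cruzi Tulahuen C4 / Input: NIH/3T3 cells, 5,000 per well / Buffer or medium: Low-serum DMEM with 2% FBS / Probe or stimulus: 5000 reporter trypomastigotes per well / Schedule: ≥90 h infection period, 3 h prior cell attachment / Measured by: GalScreen luminescence, 60 min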

Row | Structure (SMILES) | inhibition
1 | CC(OC(=O)c1ccc(S(=O)(=O)N2CCOCC2)cc1)c1ccccc1 (stereo not drawn) | 1.58% (inactive)
2 | COc1ccccc1C(=O)Nc1ccc(Nc2ccccc2)cc1 | -9% (inactive)
3 | CC(C)CC(O)C1CCN(C(=O)CCc2nnc(-c3ccc4c(c3)OCO4)o2)CC1 (stereo not drawn) | 3.35% (inactive)
4 | COc1cccc(N=c2oc3c(C)ncc(CO)c3cc2C(N)=O)c1 | 13.3% (inactive)
5 | COC(=O)c1cc(NC(=O)c2nn(C)c(=O)c3ccccc23)cc(C(=O)OC)c1 | -14.3% (inactive)
6 | Cc1c(C(=O)NC(=S)NCc2cccnc2)oc2ccccc12 | 63.2% (active)
7 | CC(=O)c1cc(CN2CCC(n3nccc3NC(=O)c3ccccc3Cl)CC2)cs1 | 9.08% (inactive)
8 | COc1cc(NS(=O)(=O)c2ccc3ccccc3c2)c2ncccc2c1 | 76.5% (active)
9 | Cc1ccc(NS(=O)(=O)c2ccc3c(c2)NC(=O)CO3)cc1 | 5.83% (inactive)
10 | CN1C(C(=O)NCC2CC2)CC2Cn3c(nc4ccccc43)C21 (stereo not drawn) | -19% (inactive)
11 | COc1ccc(N=Cc2c(O)[nH]c3ccccc23)cc1OC | -17.8% (inactive)
12 | CCOc1ccc(C(=O)CCC(=O)NC2=NCCS2)cc1 | 10.9% (inactive)
13 | O=C(NCC(c1ccco1)N1CCc2ccccc2C1)c1ccccc1Cl (stereo not drawn) | -5.54% (inactive)
14 | Cc1nc2ccccc2nc1N/N=C/c1ccc(O)cc1O | 60% (active)
15 | COc1ccc(CN2CC[C@H]3C=CC[C@@H](C(=O)N4CCOCC4)[C@H]3C2=O)cc1OC | 0.915% (inactive)
16 | Cc1occc1C(=O)N/N=C/c1ccc(-c2cccc([N+](=O)[O-])c2)o1 | 67.8% (active)
17 | COc1cc(C(=O)N2CCN(C3CCC(C)CC3)CC2)cc(OC)c1OC (stereo not drawn) | 25.8% (inactive)
18 | COc1ccc(C(CNC(=O)c2ccc(NS(=O)(=O)c3ccc(F)c(C)c3)cc2)N(C)C)cc1 (stereo not drawn) | 3.47% (inactive)
19 | COC(C[C@@H]1O[C@@H]1C(=O)[C@@H](C)OCc1ccccc1)OC | 3.07% (inactive)
20 | CCCCCCc1ccc(O)cc1O | 63.7% (active)
21 | CCN(Cc1ccccc1)S(=O)(=O)c1cc2c3c(c1)CCN3C(=O)CC2 | -1.06% (inactive)
22 | CCOc1ccc(NC(=O)COc2ccc(C(=O)N3CCC(C(N)=O)CC3)cc2OC)cc1 | -10.5% (inactive)
23 | Fc1ccccc1N=C1Nc2cccc3cccc1c23 | -4.12% (inactive)
24 | COc1ccc(NC(=O)CN(C)C(=O)c2ccc(NC3CC3)c([N+](=O)[O-])c2)cc1 | -6.67% (inactive)

Row | Structure (SMILES) | inhibition
25 | CC1=C(C(=O)OC2CCCCC2)C(c2cccnc2)n2ncnc2N1 (stereo not drawn) | 61.7% (active)
26 | Cc1ccc(C(=O)NC2CCCC(C)C2C)cc1S(=O)(=O)N1CCCCC1 (stereo not drawn) | 19.9% (inactive)
27 | CNC(=S)N/N=C/c1ccc(N2CCOCC2)s1 | 57.6% (active)
28 | Cc1ccc(NC(=O)CSCC(=O)Nc2sccc2C#N)cc1 | -1.58% (inactive)
29 | Cc1cccc(Nc2nc(-c3ccccc3)cs2)n1 | 18.7% (inactive)
30 | COc1nc(N=C(N)N)nc2c(C)cccc12 | 44.2% (inactive)
31 | COc1ccccc1NS(=O)(=O)c1ccc(C)c(C(=O)NCC(c2ccco2)N(C)C)c1 (stereo not drawn) | 4.14% (inactive)
32 | COc1ccc(C(=O)NCC(c2ccco2)N2CCc3ccccc32)cc1OC (stereo not drawn) | 5.94% (inactive)
33 | CCN(CC)c1ccc(S(=O)(=O)N2CCCCC2)cc1NC(=O)C1=COCCO1 | 61% (active)
34 | CCN1C(=O)[C@@H]2[C@@H](c3ccc(-c4ccc(OC)cc4)c(OC)c3)N3CCC[C@@]3(C(=O)OC)[C@@H]2C1=O | -10.1% (inactive)
35 | O=S(=O)(NCCS(=O)(=O)N1CCN(c2ccccc2)CC1)c1ccc(F)cc1 | -2.33% (inactive)
36 | Cc1cc(C)n(S(=O)(=O)c2cccc([N+](=O)[O-])c2)n1 | 19.3% (inactive)
37 | Cc1ccc(C2CC(c3cccc(C)c3)n3nc(N)nc3N2)cc1 (stereo not drawn) | 36.3% (inactive)
38 | CN1CCc2ccccc2C1Cc1ccccc1NC(=O)c1sc2ccccc2c1Cl (stereo not drawn) | 54.6% (active)
39 | CCOc1ccc(C(=O)NCC(=O)N2CCCCCCC2)cc1OCC | 17.5% (inactive)
40 | O=c1cnnc(Nc2ccccc2F)[nH]1 | -1.79% (inactive)
41 | O=C(N/N=C/c1sc(N2CCCCC2)nc1-c1cccs1)c1cccnc1 | 65% (active)
42 | OC(COCCC12CC3CC(CC(C3)C1)C2)CN1CCCCC1 (stereo not drawn) | 62% (active)
43 | O=C(Nc1cccc(-c2nc3ncccc3o2)c1)c1ccco1 | 69.4% (active)
44 | COc1ccc(Oc2c(Cl)cnn(-c3ccccc3)c2=O)cc1 | -11.4% (inactive)
45 | CSCCC(NC(=O)COc1ccccc1)C(=O)OCCOc1ccc(F)cc1 (stereo not drawn) | -11.5% (inactive)
46 | C=CCOc1cccc(CNCc2cccnc2)c1 | 17.4% (inactive)
47 | COC(=O)c1ccccc1NC(=S)NC(=O)c1ccccc1F | -19.3% (inactive)
48 | CCOC(=O)COc1ccc([N+](=O)[O-])cc1 | -3.58% (inactive)

Row | Structure (SMILES) | inhibition
49 | COC(=O)C(C)Sc1ccc2nnc(-c3cccc(F)c3)n2n1 (stereo not drawn) | 19% (inactive)
50 | CCOC(=O)c1sc(=NC(=O)c2ccc(Br)cc2)n(C)c1C | -5.34% (inactive)
51 | C(=N\N1CCN(c2ccccn2)CC1)/C1=C(N2CCOCC2)C(=C/c2ccccc2)/CC1 | -15.4% (inactive)
52 | COc1ccc(NS(=O)(=O)c2cc(NC(=O)/C=C/c3cc(OC)c(OC)c(OC)c3)ccc2N2CCCCC2)cc1 | 54.8% (active)
53 | O=C(NN1CCOCC1)c1cccc(F)c1 | -3.38% (inactive)
54 | Cc1cc(C(=O)NC2CCN(Cc3ccccc3)CC2)n[nH]1 | 14.6% (inactive)
55 | CC(Nc1nc(N2CCOCC2)nc2ccccc12)c1ccccc1 (stereo not drawn) | 31.7% (inactive)
56 | COCCCn1c(SCC(=O)Nc2oc(C)c3c(C)n[nH]c(=O)c23)nc2sc3c(c2c1=O)CCC3 | 2.14% (inactive)
57 | CC(C)(C)c1ccc(C(=O)NCCn2c(N)c(C#N)c3nc4ccccc4nc32)cc1 | -43.8% (inactive)
58 | COCCNc1nc(-c2ccccc2)nc2c1oc1ccccc12 | 36.8% (inactive)
59 | OC(COc1cccc2ccccc12)CN1CCN(c2ccccn2)CC1 (stereo not drawn) | -13.7% (inactive)
60 | COc1ccc(CNC(=O)CCCn2nc(C)c([N+](=O)[O-])c2C)cc1 | -2.92% (inactive)
61 | COc1cccc(NC(=S)N(Cc2ccc(C)cc2)Cc2ccccn2)c1 | 78.1% (active)
62 | CCCCCN(C(=O)CCC(=O)OCCOc1ccc(OC)cc1)c1c(N)n(CCCC)c(=O)[nH]c1=O | 8.8% (inactive)
63 | CCCCn1c(N)c(N(CCC(C)C)C(=O)c2ccc(COc3ccccc3)o2)c(=O)[nH]c1=O | 0.734% (inactive)
64 | CCN(CC)CCN(C(=O)c1ccc(N2C(=O)CCC2=O)cc1)c1nc2cc3c(cc2s1)OCO3 | 40.8% (inactive)
65 | COc1ccc2sc(N(CCCN(C)C)C(=O)c3ccc(S(=O)(=O)N(C)C4CCCCC4)cc3)nc2c1 | 61% (active)
66 | O=C(Cn1cnc2c(cnn2-c2ccccc2)c1=O)NCc1ccccc1 | -38.8% (inactive)
67 | N#Cc1cc([N+](=O)[O-])ccc1Oc1cccc(/C=N/NC(=O)c2ccc(Cl)cc2)c1 | 74.5% (active)
68 | CC1(C)O[C@H]2CC(=O)OCC23[C@H]2CC[C@@]4(C)[C@H](c5ccoc5)OC(=O)[C@H]5O[C@]54[C@]2(C)C(=O)C[C@@H]13 (stereo partly drawn) | -3.05% (inactive)
69 | Cc1cccc(C(=O)NCCCN(C)CCCNC(=O)c2cccc(C)c2)c1 | 66.4% (active)
70 | CC1CN(S(=O)(=O)c2ccc(C(=O)NN3CCN(C)CC3)cc2)CC(C)O1 (stereo not drawn) | 6.61% (inactive)
71 | Cc1nonc1NC(=O)c1oc2ccccc2c1C | -12.6% (inactive)
72 | Cc1ccc(C(=O)c2c(NC(=O)c3ccncc3)sc3c2CCCC3)cc1 | 57.9% (active)

Row | Structure (SMILES) | inhibition
73 | COc1cc(/C=C2\CCCc3c2nc2ccccc2c3C(=O)O)cc(Cl)c1O | 6.47% (inactive)
74 | c1ccc(CCc2nc(-c3ccncc3)no2)cc1 | -6.81% (inactive)
75 | Cc1ccc(S(=O)(=O)NCCC(=O)NC2CCN(Cc3ccccc3)CC2)cc1 | 38% (inactive)
76 | COc1cccc2sc(Nc3nc(C)c(C(C)=O)s3)nc12 | 89.1% (active)
77 | Cc1ccc(C)c(N2CCN(C(=O)CCCCn3c(=O)[nH]c4ccccc4c3=O)CC2)c1 | 4.26% (inactive)
78 | CC(C)CCNc1nc(N2CCCC2)c2c(c1C#N)CCN(C)C2 | 58.4% (active)
79 | CCC(Oc1ccccc1)C(=O)NCc1cccnc1 (stereo not drawn) | -4.42% (inactive)
80 | CCOc1ccc(OCc2cccc(C(=O)N(CC)CC)c2)cc1 | 14.3% (inactive)
81 | Cc1ccccc1NC(=O)C(C)OC(=O)CCC(=O)N(CC(C)C)c1c(N)n(CC(C)C)c(=O)[nH]c1=O (stereo not drawn) | 0.843% (inactive)
82 | O=[N+]([O-])c1ccc2oc(-c3cccc(O)c3)nc2c1 | -23.1% (inactive)
83 | COc1ccc(CCNC(=O)COC(=O)/C=C/c2cccs2)cc1OC | -3.17% (inactive)
84 | COc1ccccc1OCC(=O)Nc1ccccc1C(=O)NC1CC1 | -5.39% (inactive)
85 | CCCCn1c(N)c(N2CCOCC2)c(=O)n(CC(=O)NCCc2ccccc2)c1=O | -20% (inactive)
86 | Cc1cccc(C(=O)c2cccc(C)c2)c1 | -0.776% (inactive)
87 | COc1cc(CN2CCCC(C(=O)c3ccc(SC)cc3)C2)cc(Cl)c1O (stereo not drawn) | 24.2% (inactive)
88 | CCn1c2c(c3ccc(OC)cc31)CCCC2=O | -5.03% (inactive)
89 | COc1ccc(C2CC(c3ccc(C)cc3)Nc3nc(N)nn32)cc1 (stereo not drawn) | 61.3% (active)
90 | Cc1ccc(C)c(NC(=S)NNC(=O)c2csc(C)c2)c1 | 6.88% (inactive)
91 | Fc1cc(Br)ccc1NC(=S)Nc1cccnc1 | -15.3% (inactive)
92 | Cc1ccc(CN(Cc2cccnc2)C(=S)Nc2cccc(Cl)c2C)cc1 | 3% (inactive)
93 | Cc1c(Cl)c([N+](=O)[O-])nn1CCCC(=O)NC(C)c1ccccc1 (stereo not drawn) | 6.9% (inactive)
